Reference: article PMC9771833 (International Journal for Parasitology: Drugs and Drug …, 2022)

Assays:
[1] = tested on: Plasmodium berghei NAT (atovaquone-resistant strain); assay: Hematological analysis of P. berghei NAT-infected mice; type: in vivo
Outline: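 Same P. berghei NAT-infected ICR-1 mouse model: 10^7 infected erythrocytes given i.p., test compound or control drug once daily for 4 days from 1 dpi. Blood was taken at 3, 6, 9 and 12 dpi and run on an automated blood cell counter for WBC, RBC, haemoglobin and hematocrit.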

[2] = tested on: Plasmodium berghei NAT (atovaquone-resistant strain); assay: 4-day suppression test in P. berghei NAT-infected ICR mice; type: in vivo
Outline: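 Female 7-week-old ICR-1 mice (6/group) infected i.p. with 10^7 P. berghei NAT-infected erythrocytes. Dosing began 1 dpi: test compound at 10, 20 or 30 mg/kg, once daily for 4 days. Controls were DHA 10, atovaquone 4 and chloroquine 10 mg/kg, given i.v. once daily for 4 days. Parasitemia was measured daily by FACS of tail blood. Weight and survival were recorded daily to 15 dpi.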

[3] = In vitro cytotoxicity in Vero cells; type: cell-based, African green monkey (Chlorocebus sp.); settings: African green monkey, Vero cells (kidney epithelial cells), CC50, Vero cell, mean ± SD
Outline: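 Vero cells were pre-seeded 12 h, then exposed to serially diluted test compound or control drugs for 48 h. Viability was read with CellTiter 96 AQueous One reagent at 490 nm absorbance. CC50 was calculated from the concentration–response data.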

[4] = tested on: Plasmodium falciparum 3D7; type: cell-based; settings: 3D7 (CQ Sensitive); relative to SKM13
[5] = tested on: P. f K1 (CQ Resistant); type: cell-based, Plasmodium falciparum; settings: relative to SKM13
[6] = tested on: eIF2α phosphorylation (ER stress response); assay: Western blotting of phosphorylated eIF2α in trophozoite lysates; type: cell-based, Plasmodium falciparum; settings: trophozoites treated 90 min, Western blot
Outline: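 P. falciparum trophozoite cultures (5% hematocrit, 5% parasitemia) were plated 10–12 h, then drug-treated at 37 °C. Parasites were freed with 0.15% saponin, lysed in RIPA, run on 10% Bis-Tris SDS-PAGE and transferred to PVDF. Blots were blocked in 5% BSA and probed overnight at 4 °C with anti-phospho-eIF2α (1:1000), anti-eIF2α (1:3000) and anti-PfEF1α (5 μg/mL) as loading control. Detection used HRP secondaries and ECL.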

O=C1C(O)=C([C@H]2CC[C@H](c3ccc(Cl)cc3)CC2)C(=O)c2ccccc21 [Atovaquone]
WBC counts ([1]; 4 mg/kg, compared with infected untreated mice (WBC increased at 9 to 12 dpi)): same pattern of haematological result | body weight ([2]; 4 mg/kg): decreased | parasitemia density ([2]; 4 mg/kg i.v.): did not suppress parasitemia density | survival rate ([2]; 4 mg/kg i.v. once a day for four days, 15 dpi, ICR mice n = 6): 33%

CCN(CC)CCCC(C)Nc1ccnc2cc(Cl)ccc12 (centres unmarked) [Chloroquine]
CC50 at 48 h [3]: 120 ± 16.4 µM | Relative SI [4]: 20.93 | WBC counts, HCT and Hgb ([1]; 10 mg/kg, infected mice, 3-12 dpi): did not affect | body weight ([2]; 10 mg/kg): maintained normal mouse body weight | parasite density (parasitemia) ([2]; 10 mg/kg i.v., all observation period, p < 0.001): significantly reduced | Relative SI [5]: 7.81 | phosphorylation of eIF2α [6]: did not increase phosphorylation of eIF2α

C[C@H]1[C@@H](O)O[C@@H]2O[C@@]3(C)CC[C@H]4[C@H](C)CC[C@@H]1[C@@]24OO3 [DHA, Dihydroartemisinin]
CC50 at 48 h [3]: 31.3 ± 8.94 µM | Relative SI [4]: 4.84 | Relative SI [5]: 3.97
